The values that follow come from article PMC3085959 (Journal of medicinal chemistry, 2011).

SMILES strings stand for the structures. “Also recorded” adds a separate entry of the source.

Test [1] concerns cloned human dopamine receptor subtypes, serotonin receptor subtypes, alpha-adrenergic receptors, and opioid receptors. The experiment in a line: CNS receptor screening, NIMH PDSP primary binding assays. As to conditions: 10 μM.
A further test has as its system rats. The experiment in a line: Rat forced swim test. It counts as in vivo. As to conditions: 10 mg/kg i.p., sub-chronic, 1 h before test, compared to vehicle. The gist of the method: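 Male Sprague-Dawley rats (200–225 g), naive, used once, tested in cylinders of 24–25 °C water, 22 cm deep. A 15 min pretest was followed 24 h later by a 5 min test. Dosing was i.p. in 10% β-hydroxypropyl cyclodextrin (2 mL/kg), 15 min after pretest and 1 h before test. Imipramine 15 mg/kg was the reference. Blinded video immobility scoring, one-way ANOVA.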

The target of test [2] is dopamine transporter (DAT) (Rattus norvegicus, UniProt P23977). As to the kind of experiment: Inhibition of [3H]dopamine uptake by DAT in rat striatum. The format is biochemical.
Sequence of dopamine transporter (DAT) (P23977 whole entry): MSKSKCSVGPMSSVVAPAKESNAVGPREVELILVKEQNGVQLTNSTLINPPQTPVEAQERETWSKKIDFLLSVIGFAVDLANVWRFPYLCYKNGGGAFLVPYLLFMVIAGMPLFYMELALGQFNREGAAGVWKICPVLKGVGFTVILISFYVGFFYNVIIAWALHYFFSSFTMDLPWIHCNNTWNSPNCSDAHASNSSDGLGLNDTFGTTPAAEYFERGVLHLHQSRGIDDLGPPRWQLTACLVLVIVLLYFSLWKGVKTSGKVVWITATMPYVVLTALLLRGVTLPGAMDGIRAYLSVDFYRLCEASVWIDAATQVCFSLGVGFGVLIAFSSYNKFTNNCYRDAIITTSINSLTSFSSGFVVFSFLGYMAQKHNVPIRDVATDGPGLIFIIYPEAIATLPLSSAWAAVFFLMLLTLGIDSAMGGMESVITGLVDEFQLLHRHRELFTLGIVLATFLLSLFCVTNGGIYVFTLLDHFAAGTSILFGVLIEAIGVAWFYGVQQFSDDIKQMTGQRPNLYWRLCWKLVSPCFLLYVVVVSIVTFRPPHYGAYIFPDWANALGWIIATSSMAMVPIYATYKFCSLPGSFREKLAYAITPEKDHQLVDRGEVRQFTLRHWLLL
Test [3] concerns the target serotonin transporter (SERT) (Rattus norvegicus, UniProt P31652). The experiment in a line: Inhibition of [3H]serotonin uptake by SERT in rat cerebral cortex. The format is biochemical.

Sequence of serotonin transporter (SERT) (P31652 whole entry): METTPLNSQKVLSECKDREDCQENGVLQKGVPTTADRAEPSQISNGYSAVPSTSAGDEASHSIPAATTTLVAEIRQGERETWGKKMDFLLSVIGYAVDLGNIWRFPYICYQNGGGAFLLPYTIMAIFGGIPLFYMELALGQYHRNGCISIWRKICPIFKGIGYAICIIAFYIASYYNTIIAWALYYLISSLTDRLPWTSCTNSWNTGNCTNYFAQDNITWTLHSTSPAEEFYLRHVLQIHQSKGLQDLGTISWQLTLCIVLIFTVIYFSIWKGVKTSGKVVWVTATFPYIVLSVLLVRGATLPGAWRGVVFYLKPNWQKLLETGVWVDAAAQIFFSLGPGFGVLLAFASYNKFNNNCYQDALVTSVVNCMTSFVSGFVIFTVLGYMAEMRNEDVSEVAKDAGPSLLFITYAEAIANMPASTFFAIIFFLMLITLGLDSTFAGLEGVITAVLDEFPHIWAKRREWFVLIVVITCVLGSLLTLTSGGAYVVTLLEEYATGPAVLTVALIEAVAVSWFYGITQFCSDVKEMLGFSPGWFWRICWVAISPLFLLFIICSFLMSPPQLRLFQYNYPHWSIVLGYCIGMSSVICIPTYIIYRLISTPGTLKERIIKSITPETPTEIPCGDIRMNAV

For `Oc1cccc(CN[C@H]2CC[C@@H](C(c3ccccc3)c3ccccc3)OC2)c1` [Compound 10f, 3-((((3S,6S)-6-benzhydryltetrahydro-2H-pyran-3-yl)amino)methyl)phenol], the “Inhibition in CNS receptor screening, majority of the receptor target sites” value in test [1] is listed as “less than 50%”. Moreover, the “Inhibition in CNS receptor screening, a few other target sites” value in test [1] (only marginally so in some cases) is recorded as “greater than 50%”. Besides, the “Effect on duration of immobility in the forced swimming test” value in the test on rats is listed as “significant reduction of immobility; also recorded: high efficacy in reducing immobility; also recorded: more efficacious than imipramine”.

The Ki is a measure of affinity in units of concentration, obtained from inhibition or displacement. Low readings indicate a stronger hold on the target, high ones a looser hold on the target. Regarding `c1ccc(C(c2ccccc2)[C@@H]2CC[C@H](NCc3cccs3)CO2)cc1` [Compound 10g, (3S,6S)-6-benzhydryl-N-(thiophen-2-ylmethyl)tetrahydro-2H-pyran-3-amine], the results for the Ki in test [2] and in test [3] were 15.9 nM and 12.9 nM, respectively.
